Inhibition data for 61 compounds are collected here from PubChem BioAssay AID1217 (Sanford-Burnham Center for Chemical Genomics, 2008).

Structures are written as SMILES. Among all 190,000 compounds or so, about 1,300 (0.68%) were called active. This is one part of a sample in which actives are shown more often than they occur. Unmarked numbers belong to inactive results.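 Rule for the calls: active = primary screen inhibition at 20 µM above a set limit (cut at about 50% in these data); inactive = the rest.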

This test has as its system diaphorase (Clostridium kluyveri). Kind of test: diaphorase inhibitors and chemical oxidizers, primary screen, counter-screen for diaphorase-coupled primary assays, biochemical, uHTS, resorufin fluorescence (AID 1217).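 Note: plate controls were DMSO with full reaction for no effect and wells lacking NADH for full effect.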 As to conditions: diaphorase resazurin-to-resorufin fluorescence, NADH, 16 min; at 20 µM; hits give high values; bacterial (C. kluyveri) enzyme, not human. In a few lines:
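material = Clostridium kluyveri diaphorase enzyme | amount = 0.14 U/mL diaphorase, enzyme working solution | schedule = incubation 16 min, room temperature | detection = fluorescence of resorufin formed from resazurin, Ex 544/Em 590 nm | benchmarks = positive control minus NADH, DMSO neutral control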
(The purpose of a counterscreen is to sort out artefacts and off-target activity.)
Turning to `O=C(Cc1ccc(-n2c(=O)[nH]c3ccccc3c2=O)cc1)N1CCN(c2cccc(Cl)c2)CC1`, the inhibition (in general, the change of the read-out against control, counted positive when it falls) was 19.4%.

In the case of `CC(C)Oc1ccc(CC(=O)NNC(=S)Nc2ccc(Br)cc2)cc1`, the inhibition was -0.6%. For the compound `Cc1cccc(C)c1NC(=O)CSc1nnc(-c2ccccc2)n1Cc1ccc2c(c1)OCO2`, the inhibition is -6.5%. As for `Cc1ccc(NC(=O)CSc2nnc(CNC(=O)c3ccccc3F)o2)cc1`, the inhibition is -12.4%. Under `C=CCOc1c(CNn2cn[nH]c2=S)cccc1OC` stands 39.3%; under `CC(C)(C)NC(=O)C(=O)NN=C1CCCCCCC1`, 3.8%. Regarding `C/C(=N\N1CCN(Cc2ccc(C)cc2)CC1)c1ccco1`, the inhibition was 3.3%. As to `Cc1csc(SCC(=O)Nc2sccc2C#N)n1`, the inhibition is -2.4%.

For the compound `Cc1cc(C)cc(NC(=O)Cn2cnc3c(nnn3Cc3ccc(F)cc3)c2=O)c1`, the inhibition was 1.8%. Under `COc1ccc(/C=C(\NC(=O)c2ccc(OC)c(OC)c2)C(=O)NCCc2c[nH]c3ccccc23)cc1` stands 13.6%. In the case of `Cc1cccc(Oc2c([N+](=O)[O-])c(=O)n(C)c3ccccc23)c1`, the inhibition was 94.1% (active). In the case of `Cc1ccc(S(=O)(=O)CC(=O)Nc2c(C)n(C)n(-c3ccccc3)c2=O)cc1`, the inhibition is -0.5%.

Regarding `COc1ccc(CN2CCC(c3nc4ccc(Cl)cc4[nH]3)CC2)cc1`, the inhibition is 2.5%. For `CC(C)c1ccc(/C=C/C(=O)NNC(=O)c2cccnc2)cc1` the value was 6.9%; for `CCOc1ccc(-n2c(O)c(/C=N/c3ccnn3Cc3ccncc3)c3ccccc3c2=O)cc1`, -12.9%; for `Cc1nn(-c2ccccc2)c(C)c1C(=O)OCC(=O)NC(=O)NC1CCCCC1`, 57.3% (active). Under `COc1cccc(NC(=S)N(Cc2ccc(C)cc2)Cc2ccccn2)c1` stands 3.1%.

As for `CC(C)N1CCC(N2CCN(Cc3cccnc3)CC2CCO)CC1` (stereo unspecified), the inhibition is -0.8%. As to `CN(C)c1nc(-c2cccnc2)nc(-c2ccc(Cl)cc2)c1C#N`, the inhibition is -10.7%.

As for `Cc1[nH]n(-c2ccc(Cl)cc2)c(=O)c1/C=N/n1c(C)nc2ccccc2c1=O`, the inhibition was -6.7%. Turning to `CCc1ccc(NC(=O)Cn2nc(C)c([N+](=O)[O-])c2C)cc1`, the inhibition was 12.1%.

As to `COc1cccc(-c2ccc(C#N)c(SCC(=O)NCCc3ccc(Cl)cc3)n2)c1`, the inhibition was 7%.

As to `Fc1ccccc1N=C1Nc2cccc3cccc1c23`, the inhibition is 12.1%.

In the case of `CC(/C=N/NC(=O)c1ccncc1)=C\c1ccco1`, the inhibition is 5.5%. In the case of `COc1ccc(CCn2c(=N)c(C(=O)NCc3ccco3)cc3c(=O)n4cccc(C)c4nc32)cc1`, the inhibition is 8.1%. As for `Cc1c(CN2CCCC(C(=O)c3cccc(Cl)c3)C2)c(=O)n(-c2ccccc2)n1C` (stereo unspecified), the inhibition was 15.1%. For `N#Cc1c(-c2ccc(F)cc2)cc(C2CC2)nc1SCC(=O)c1cccs1` the value was 12.8%; for `CC(C)(C)N(CC#CCC(O)(c1ccccc1)C1CCCC1)CCO` (stereo unspecified), 57.2% (active). For the compound `CCN(CC)c1ccc(C(=O)N/N=C/c2ccc(N3CCOCC3)cc2)cc1`, the inhibition is 14.2%. For the compound `COCCn1nnnc1C(c1cc2ccc(OC)cc2[nH]c1=O)N1CCc2ccccc2C1` (stereo unspecified), the inhibition is 52.1% (active). For `Cc1ccccc1N/N=C/c1ccc(N2CCOCC2)cc1` the value was 13.9%; for `Cc1coc(C)c1C(=O)CC1(O)C(=O)N(C)c2ccc(Cl)cc21` (stereo unspecified), 51.4% (active). Turning to `O=S(=O)(Nc1ccc2cn[nH]c2c1)c1ccccc1`, the inhibition is 6.9%. Under `Cc1ccc(SCC(=O)c2sc(-c3ccccc3)nc2C)cc1` stands 20.1%; under `Cc1ccc(-c2n[nH]c(=S)n2/N=C/c2cc3c(cc2[N+](=O)[O-])OCO3)cc1`, 69.3% (active). Consider `Cn1c(=O)c([N+](=O)[O-])c(Oc2ccccc2)c2ccccc21`, for which the inhibition is 82.2% (active). `COc1cccc(CNn2cn[nH]c2=S)c1OCc1ccccc1`: the inhibition was 79.8% (active). Take `CC(=O)NC1C(OCc2ccccc2)OC(COC(C)=O)C(OC(C)=O)C1OC(C)=O` (stereo unspecified): the inhibition is 9%. Under `CC(=O)n1cc([C@H]2C=C(C(=O)N3CCOCC3)O[C@@H](OCc3ccc(CO)cc3)C2)c2ccccc21` stands -0.6%. For the compound `Cc1cccc(NC(=O)CSc2nnc(-c3ccco3)o2)c1`, the inhibition is 9.8%. In the case of `Cc1ccc(NS(=O)(=O)c2ccc(C)c(NC(=O)COc3ccc4ccccc4c3)c2)c(C)c1`, the inhibition is 30.9%.

`C#Cc1ccc([C@@H]2C=C(C(=O)O)O[C@H](OCCCCO)C2)cc1`: the inhibition is 15%. As to `CCOc1ccc(-n2c(O)c(/C=N/Nc3nnc(C)c(=O)[nH]3)c3ccccc3c2=O)cc1`, the inhibition was 89.8% (active). On to `COc1ccc(N(C(=O)c2ccc(C)cc2)S(=O)(=O)c2cccs2)cc1`, for which the inhibition was 18.3%.

As to `Cc1ccc(CNC(=O)Cn2c(=O)c3sccc3n(Cc3cccc([N+](=O)[O-])c3)c2=O)cc1`, the inhibition was -2.4%. On to `CCNCc1cc2cc(C)ccc2[nH]c1=O`, for which the inhibition was 20%. Turning to `CC(C)CCN1CCN(Cc2cn[nH]c2C2CCCCC2)CC1CCO` (stereo unspecified), the inhibition is 8.8%. For `CC1=CC(C)(C)N(C(=O)CSc2nnc(-c3ccccc3)o2)c2ccc(C)cc21` the value was 6.9%; for `C(=N/Nc1cc(N2CCOCC2)nc(N2CCOCC2)n1)/c1ccccc1`, 65.9% (active). With `Cn1c(SCC(=O)N2CCCc3ccccc32)nc2ccccc2c1=O`, the inhibition was 5.1%. In the case of `CCN(CC)c1ccc(/C=N/Nc2nc(C)cc(C)n2)c(O)c1`, the inhibition is 42.2%. As to `COc1ccc(C(=O)NC(=S)NNC(=O)CCc2ccccc2)cc1`, the inhibition was 54% (active). On to `COc1ccc(N2CCN(CCCNC(=O)C3CCN(S(=O)(=O)N4CCOCC4)CC3)CC2)cc1`, for which the inhibition is 0.3%.

As for `O=C(OCC1O[C@@H](OC(=O)c2cc(O)c(O)c(O)c2)[C@@H](OC(=O)c2cc(O)c(O)c(O)c2)[C@@H](OC(=O)c2cc(O)c(O)c(O)c2)[C@@H]1OC(=O)c1cc(O)c(O)c(O)c1)c1cc(O)c(O)c(O)c1` (stereo partly specified), the inhibition is 71.3% (active). With `FC(F)(F)c1cccc(N/N=C/c2ccccc2)c1`, the inhibition was 23.2%. As for `O=C(CSc1nnc(-c2cccnc2)n1Cc1ccco1)c1ccc(Cl)cc1`, the inhibition was 16.4%. For the compound `Cc1nc(-c2ccccc2)cn2c1nc1ccccc12`, the inhibition is 16%. For the compound `CN1CCN(C(=O)C2=C[C@H](c3ccc4c(c3)OCO4)C[C@H](OCc3ccc(CO)cc3)O2)CC1`, the inhibition is 5.9%. `Cc1cc(OCC(=O)NC2CCN(C)CC2)ccc1[N+](=O)[O-]`: the inhibition was 3.6%. For the compound `Brc1ccc(CSc2ccc(-c3ccco3)nn2)cc1`, the inhibition is 6.5%. Regarding `CCN(CC)C(=O)Cn1cc(S(=O)(=O)CC(=O)NCc2ccc3c(c2)OCO3)c2ccccc21`, the inhibition is 10.1%.
